Experimental data from ChEMBL document CHEMBL3872205, “Design, synthesis and evaluation of novel potent angiotensin II receptor 1 antagonists” (Eur J Med Chem, 2016).

Assays:
[1] = AUC (0 to infinity) in Wistar rat spleen at 10 mg/kg, po by HPLC analysis; format: ADME, organism-based; design: dose 10 mg/kg, time infinity, route oral
Summary of the method: (§1)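 Wistar rats (180 ± 20 g) were dosed orally at 10, 15 or 30 mg/kg. Heart, liver, spleen, lung, kidney and brain were collected at 0–72 h (n = 6 per point). Tissue was rinsed, blotted and homogenized in saline (0.25 g/1 mL), then spun at 10,000 × g. Supernatant was methanol-extracted, dried under nitrogen at 50 °C, reconstituted in methanol and run on C18 HPLC (acetonitrile 60%/water 40%, 1.0 mL/min).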

[2] = MRT (0 to 72 hrs) in Wistar rat liver at 15 mg/kg, po by HPLC analysis; format: ADME, organism-based
Summary of the method: (§2)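 Male Wistar rats (180 ± 20 g) received a single oral dose of 10, 15 or 30 mg/kg. Tissues were collected at 0, 0.5, 1, 2, 4, 6, 8, 12, 24, 48 and 72 h (n = 6 per point). Samples of 0.25 g were rinsed, then homogenized in saline (0.25 g/1 mL) and centrifuged at 10,000 × g. Supernatant was methanol-extracted, dried under nitrogen at 50 °C and reconstituted in methanol. Analysis was by C18 HPLC (acetonitrile 60% / water 40%, 1.0 mL/min).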

[3] = AUC (0 to 72 hrs) in Wistar rat lung at 10 mg/kg, po by HPLC analysis; format: ADME, organism-based; design: time < 72 hr, dose 10 mg/kg, route oral; summary of the method: as §1
[4] = AUC (0 to 72 hrs) in Wistar rat liver at 10 mg/kg, po by HPLC analysis; format: ADME, organism-based; design: time < 72 hr, dose 10 mg/kg, route oral; summary of the method: as §1
[5] = AUC (0 to infinity) in Wistar rat lung at 10 mg/kg, po by HPLC analysis; format: ADME, organism-based; design: dose 10 mg/kg, time infinity, route oral; summary of the method: as §1
[6] = AUC (0 to infinity) in Wistar rat lung at 30 mg/kg, po by HPLC analysis; format: ADME, organism-based; design: dose 30 mg/kg, route oral, time infinity; summary of the method: as §1
[7] = AUC (0 to 72 hrs) in Wistar rat Heart at 30 mg/kg, po by HPLC analysis; format: ADME, organism-based; design: time < 72 hr, dose 30 mg/kg, route oral; summary of the method: as §1
[8] = AUC (0 to infinity) in Wistar rat brain at 15 mg/kg, po by HPLC analysis; format: ADME, organism-based; design: dose 15 mg/kg, time infinity, route oral; summary of the method: as §1
[9] = MRT (0 to infinity) in Wistar rat brain at 15 mg/kg, po by HPLC analysis; format: ADME, organism-based; summary of the method: as §2
[10] = AUC (0 to 72 hrs) in Wistar rat spleen at 10 mg/kg, po by HPLC analysis; format: ADME, organism-based; design: dose 10 mg/kg, time < 72 hr, route oral; summary of the method: as §1
[11] = AUC (0 to 72 hrs) in Wistar rat lung at 30 mg/kg, po by HPLC analysis; format: ADME, organism-based; design: time < 72 hr, dose 30 mg/kg, route oral; summary of the method: as §1
[12] = AUC (0 to infinity) in Wistar rat lung at 15 mg/kg, po by HPLC analysis; format: ADME, organism-based; design: dose 15 mg/kg, route oral, time infinity; summary of the method: as §1
[13] = Tmax in Wistar rat Heart at 10 mg/kg, po by HPLC analysis; format: ADME, organism-based; summary of the method: as §2
[14] = AUC (0 to infinity) in Wistar rat kidney at 15 mg/kg, po by HPLC analysis; format: ADME, organism-based; design: dose 15 mg/kg, time infinity, route oral; summary of the method: as §1
[15] = Cmax in Wistar rat brain at 30 mg/kg, po by HPLC analysis; format: ADME, organism-based; design: dose 30 mg/kg, route oral; summary of the method: as §1
[16] = MRT (0 to 72 hrs) in Wistar rat plasma at 10 mg/kg, po by HPLC analysis; format: ADME, organism-based
Summary of the method: (§3)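 Male Wistar rats (180 ± 20 g), 6 per dose group, each given a single oral dose. Blood was drawn by retro-orbital puncture into heparin at predose and at 0.5, 1, 2, 4, 6, 8, 12, 24, 48 and 72 h, then spun at 4000 × g and 4 °C. Plasma with internal standard was acetonitrile-precipitated, filtered and run on reverse-phase C18 HPLC (0.02 mol/L KH2PO4 55% / acetonitrile 45%, 1.0 mL/min). Calibration standards were 0.1–10 µg/mL, fitted by peak-height ratio with 1/conc² weighting.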

[17] = Tmax in Wistar rat plasma at 30 mg/kg, po by HPLC analysis; format: ADME, organism-based; summary of the method: as §3
[18] = Tmax in Wistar rat lung at 15 mg/kg, po by HPLC analysis; format: ADME, organism-based; summary of the method: as §2
[19] = Cmax in Wistar rat plasma at 30 mg/kg, po by HPLC analysis; format: ADME, organism-based; design: dose 30 mg/kg, route oral
[20] = Half life in Wistar rat liver at 15 mg/kg, po by HPLC analysis; format: ADME, organism-based
Summary of the method: (§4)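 Tissue distribution in male Wistar rats given oral 10, 15 or 30 mg/kg; heart, liver, spleen, lung, kidney and brain collected predose and 0.5–72 h post-dose (n = 6 per time). Tissue rinsed in saline, homogenised 0.25 g/1 mL saline, methanol extraction, dried under nitrogen, reconstituted in methanol. Analysis by reverse-phase C18 HPLC, acetonitrile/water 60:40, 1.0 mL/min, ambient temperature.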

[21] = MRT (0 to 72 hrs) in Wistar rat brain at 30 mg/kg, po by HPLC analysis; format: ADME, organism-based; summary of the method: as §4
[22] = Toxicity in ICR mouse assessed as mortality at 1500 mg/kg, ig after 2 weeks; format: organism-based; details: in vivo, po
[23] = Cmax in Wistar rat kidney at 10 mg/kg, po by HPLC analysis; format: ADME, organism-based; design: dose 10 mg/kg, route oral; summary of the method: as §4
Rattus norvegicus = assay: Toxicity in rat model assessed as effect on heart rate at 10 to 15 mg/kg, po up to 24 hrs; format: organism-based; details: in vivo
[24] = MRT (0 to infinity) in Wistar rat spleen at 10 mg/kg, po by HPLC analysis; format: ADME, organism-based; summary of the method: as §2
[25] = AUC (0 to infinity) in Wistar rat Heart at 10 mg/kg, po by HPLC analysis; format: ADME, organism-based; design: dose 10 mg/kg, time infinity, route oral; summary of the method: as §1
[26] = Half life in Wistar rat liver at 10 mg/kg, po by HPLC analysis; format: ADME, organism-based; summary of the method: as §4
[27] = Half life in Wistar rat lung at 10 mg/kg, po by HPLC analysis; format: ADME, organism-based; summary of the method: as §4
[28] = MRT (0 to infinity) in Wistar rat kidney at 15 mg/kg, po by HPLC analysis; format: ADME, organism-based; summary of the method: as §2
[29] = Cmax in Wistar rat heart at 10 mg/kg, po by HPLC analysis; format: ADME, organism-based; design: dose 10 mg/kg, route oral; summary of the method: as §4
[30] = MRT (0 to infinity) in Wistar rat plasma at 10 mg/kg, po by HPLC analysis; format: ADME, organism-based; summary of the method: as §3
[31] = Tmax in Wistar rat spleen at 15 mg/kg, po by HPLC analysis; format: ADME, organism-based
[32] = AUC (0 to infinity) in Wistar rat liver at 10 mg/kg, po by HPLC analysis; format: ADME, organism-based; design: dose 10 mg/kg, route oral, time infinity; summary of the method: as §1
[33] = MRT (0 to infinity) in Wistar rat Heart at 30 mg/kg, po by HPLC analysis; format: ADME, organism-based; summary of the method: as §2
[34] = Tmax in Wistar rat lung at 10 mg/kg, po by HPLC analysis; format: ADME, organism-based; summary of the method: as §2
[35] = Tmax in Wistar rat spleen at 30 mg/kg, po by HPLC analysis; format: ADME, organism-based
[36] = Tmax in Wistar rat brain at 15 mg/kg, po by HPLC analysis; format: ADME, organism-based; summary of the method: as §2
[37] = AUC (0 to 72 hrs) in Wistar rat brain at 10 mg/kg, po by HPLC analysis; format: ADME, organism-based; design: time < 72 hr, dose 10 mg/kg, route oral; summary of the method: as §1
[38] = MRT (0 to 72 hrs) in Wistar rat lung at 30 mg/kg, po by HPLC analysis; format: ADME, organism-based; summary of the method: as §2
[39] = AUC (0 to 72 hrs) in Wistar rat Heart at 15 mg/kg, po by HPLC analysis; format: ADME, organism-based; design: time < 72 hr, dose 15 mg/kg, route oral; summary of the method: as §1

CCCCC1=NC2(CCCC2)C(=O)N1Cc1ccc2c(ccn2-c2ccccc2-c2nnn[nH]2)c1
AUC(0-inf) [1]: 11700 ng·h/mL
MRT last [2]: 4.77 h
AUC(0-t) at 72 h [3]: 745 ng·h/mL
AUC(0-t) at 72 h [4]: 3070 ng·h/mL
AUC(0-inf) [5]: 745 ng·h/mL
AUC(0-inf) [6]: 2410 ng·h/mL
AUC(0-t) at 72 h [7]: 7360 ng·h/mL
AUC(0-inf) [8]: 1180 ng·h/mL
MRT inf [9]: 11.6 h
AUC(0-t) at 72 h [10]: 9470 ng·h/mL
AUC(0-t) at 72 h [11]: 2360 ng·h/mL
AUC(0-inf) [12]: 1350 ng·h/mL
Tmax [13]: 4 h
AUC(0-inf) [14]: 7690 ng·h/mL
Cmax [15]: 196 ng/mL
MRT last [16]: 7.87 h
Tmax [17]: 5 h
Tmax [18]: 1 h
Cmax [19]: 5760 ng/mL
half-life [20]: 1.8 h
MRT last [21]: 9.03 h
mortality at 336 h [22]: 50%
Cmax [23]: 180 ng/mL
Activity (Rattus norvegicus): Non-Toxic
MRT inf [24]: 30.4 h
AUC(0-inf) [25]: 962 ng·h/mL
half-life [26]: 2.33 h
half-life [27]: 3.04 h
MRT inf [28]: 29.4 h
Cmax [29]: 105 ng/mL
MRT inf [30]: 6.61 h
Tmax [31]: 1.5 h
AUC(0-inf) [32]: 3320 ng·h/mL
MRT inf [33]: 28.1 h
Tmax [34]: 2 h
Tmax [35]: 2 h
Tmax [36]: 4.83 h
AUC(0-t) at 72 h [37]: 346 ng·h/mL
MRT last [38]: 4.85 h
AUC(0-t) at 72 h [39]: 5840 ng·h/mL
